Experimental data of several laboratories.
Each line is one published result; the experiments were not run side by side.
Target: Rho-associated protein kinase 2 (ROCK2, Homo sapiens, UniProt O75116)

N#CC1(c2ccccn2)CCN(Cc2cc(C(=O)N3CCCC3)c(=O)n3ccccc23)CC1 — remaining binding (cell-free assay, competition with immobilised ligand; 1 µM): 72%
O=C(c1ccc(Nc2ncc(Cl)c(-c3ccc(Cl)s3)n2)cc1)N1CCC(N2CCCC2)CC1 — remaining binding (binding, competition with immobilised ligand; 1 µM): 4.3%
COc1ncc2cc3ccccc3nc2c1C#N — remaining binding (cell-free assay, competition with immobilised ligand; 5 µM): 98%
Cc1cnn2ncc(-c3ccnc(N(C)C)n3)c2c1 — remaining binding (binding; 1 µM): 95%
C[C@@H](c1cccc(C#N)c1)n1cc(Cl)cc(C(N)=O)c1=N — remaining binding (cell-free assay, competition with immobilised ligand; 1 µM): 90%
COc1cnc(Nc2cccc(S(N)(=O)=O)c2)nc1N1CCN(c2ccccc2)C(=O)C1 — remaining binding (binding, competition with immobilised ligand; 1 µM): 78%
CNC(=O)Nc1ccc2c(c1)CC[C@@]21OC(=O)N(CC(=O)N(Cc2ccc(F)cc2)[C@@H](C)C(F)(F)F)C1=O — remaining binding (cell-free assay, competition with immobilised ligand; 1 µM): 96%
O=C(NCCCN1CCOCC1)c1ccc(Nc2ncc(Cl)c(-c3ccc(Cl)s3)n2)cc1 — remaining binding (binding, competition with immobilised ligand; 1 µM): 61%
CN(c1nccc(-c2cnn3ncccc23)n1)C1CC1 — remaining binding (binding; 1 µM): 100%
Nc1ncc2c(n1)-c1c([nH]c3ccc(C#CC4CC4)cc13)CCCC2 — remaining binding (binding, competition with immobilised ligand; 1 µM): 75%
CC1CCCN1c1nccc(-c2cnn3ncccc23)n1 (stereo not drawn) — remaining binding (binding; 1 µM): 100%
CNC(=O)[C@@H]1CC[C@@H](n2c(-c3ccc4cnccc4c3)nc3ccc(C(=O)NCc4cccc(C(N)=O)c4)cc32)C1 — remaining binding (binding, competition with immobilised ligand; 1 µM): 100%
F[C@@H]1CCN(c2nccc(-c3cnn4ncccc34)n2)C1 — remaining binding (binding; 1 µM): 100%
O=C(c1ccc(Nc2nccc(-c3cc4ccccc4s3)n2)cc1)N1CCC(N2CCCC2)CC1 — remaining binding (binding, competition with immobilised ligand; 1 µM): 7.4%
CCN1CCN(Cc2ccc(C(=O)Nc3ccc(C)c(Oc4ccc5c(c4)CC(=O)N5)c3)cc2C(F)(F)F)CC1 — remaining binding (binding, competition with immobilised ligand; 1 µM): 74%
FC(F)(F)Oc1cccc(-c2cnc3ccc(-c4ccncc4)nn23)c1 — remaining binding (binding, competition with immobilised ligand; 5 µM): 42%
O=C(NCCCC1CCCCC1)c1ccc(CNC(=O)c2cnn(-c3ccccc3)c2C(F)(F)F)cc1 — remaining binding (cell-free assay, competition with immobilised ligand; 0.1 µM): 100%
N[C@H]1CCN(c2nccc(-c3cnn4ncccc34)n2)C1 — remaining binding (binding; 1 µM): 100%
Cc1cc(-n2nc(Cc3cc(F)cc(C(F)(F)F)c3)nc2C)ccc1C(N)=O — remaining binding (cell-free assay, competition with immobilised ligand; 1 µM): 96%
CN(C)c1nccc(-c2cnn3ncccc23)n1 — remaining binding (binding; 1 µM): 84%
Cc1nc(N2CC[C@@H](O)C2)ncc1-c1cc(C(F)(F)F)cc2[nH]ncc12 — remaining binding (binding, competition with immobilised ligand; 1 µM): 77%
C[C@@H]1CN(c2ccc3ncc(-c4ccc5[nH]nc(C6CC6)c5c4)n3n2)C[C@H](C)O1 — remaining binding (binding, competition with immobilised ligand; 0.5 µM): 21%
CN(C)C(=O)Cn1cc(-c2nc(C3(c4ccc(-c5cnc(N)nc5)cc4)CC3)no2)cn1 — remaining binding (cell-free assay, competition with immobilised ligand; 1 µM): 89%
O=C(Nc1c[nH]nc1C(=O)NC1CCNCC1)c1cc(F)cc(F)c1 — remaining binding (binding, competition with immobilised ligand; 1 µM): 88%
